Fewer inactive variants are shown than the library holds.
B1: tRNA (parent)
chain: GUUCCGUUGGCGUAAUGGUAACGCGUCUCCCUCCUAAGGAGAAGACUGCGGGUUCGAGUCCCGUACGGAACG

Variants of: B1
Assay: yeast fitness relative to wild type (ratio to wild type); higher = fitter; tRNA-Arg(CCU), competitive growth, 37 C, YPD
In short: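 A pool of Saccharomyces cerevisiae strains, each with a tRNA-Arg(CCU) gene variant at the native genomic locus, was competed in YPD at 37°C for 24 hours across six parallel replicates. The variants had been chemically synthesised at a 3% per-site mutation rate over 69 sites, and gene amplicons before and after competition were read by 100-nucleotide paired-end sequencing. Darwinian fitness relative to wild type rested on changes in genotype frequencies. Genotypes required ≥ 100 starting reads, and estimates < 0.5 were set to 0.5.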

Question: With GUUACGUUGGCGUAAUGGUAACGCGACUCCCUCCUCAGGAGAAGACUGGGGGUUCGAGUCCCGUACGGAACG [C4A U26A A36C C49G] as the variant, how does the yeast fitness read?
Answer: The yeast fitness was 0.583.

Question: For GUUACGUUGGCGUAACGGUAACGCGUCUCCCUUCUAAGGAGGAGACUGCGGGUUCGAGUCCCGUACGGAACG [C4A U16C C33U A42G], which yeast fitness is on record?
Answer: Its yeast fitness is at most 0.5.

Question: For GUUACGUUGGCGUAACAGUAACGCGUCUCCCCCCUAAGGAGAAGACUGCGGGUUCGAGUCCCGUACGGAACG [C4A U16C G17A U32C], which yeast fitness is on record?
Answer: Its yeast fitness is at most 0.5.

Question: Which yeast fitness does the source give for GUUACGUUGGCGUAAUGGUAACGCGACUCCCUCCUAAGGAGAAGACUGCGGGUUCGAGUCCCGUACGGAACG [C4A U26A] here?
Answer: Its yeast fitness is 0.683.

Question: For GUUACGUUGGCGGAAUGGUAACGUGUCUCCCUCCUAAGGAGGAGACUGCGGAUUCGAGUCCCGUACGGAACG [C4A U13G C24U A42G G52A], which yeast fitness is on record?
Answer: Its yeast fitness is 0.601.

Question: Which yeast fitness does the source give for GUUACGUUGGCGUAAUGGUAACGCGUCUCCCUCCUAAGGAGAAGACUCCGGGUUCGAGUCCCGUACGGAACG [C4A G48C] here?
Answer: The yeast fitness was 0.749.

Question: For GUUACGUUGGCGUAAUGGUAACGCGUCUCCCUCCUAAGGACAAGACUGUGGGUUCGAGUCCCGUACGGAACG [C4A G41C C49U], which yeast fitness is on record?
Answer: Its yeast fitness is at most 0.5.

Question: Which yeast fitness does the source give for GUUACGUUGGCGUAAUGGUAACGCGUCUCCCUCCUAAGGAGAAGACCGCGGGUUCGAGUCCCGUACGGAACG [C4A U47C] here?
Answer: Its yeast fitness is 0.773.

Question: Which yeast fitness does the source give for GUUACGUUGGCGUAAUGGUAACGCGUCUCCCUCCUAAGGAGAAGACUGCGCGUUCGAGUCCCGUACGGAACG [C4A G51C] here?
Answer: The yeast fitness was 0.547.

Question: Which yeast fitness does the source give for GUUACGUUGGCGUAAUGGUAACGCGUCUCCCUCCUAAGGAGAAGACUCCGCGUUCGUGUCCCGUACGCAACG [C4A G48C G51C A57U G68C] here?
Answer: The yeast fitness was at most 0.5.

Question: For GUUACGUUGGCGUAAUGGUAACGCGUCUCCCCCCUAAGGAGAAGAGUGCGGGUUCGAGUCCAGUACGGAACG [C4A U32C C46G C62A], which yeast fitness is on record?
Answer: The yeast fitness was at most 0.5.

Question: Which yeast fitness does the source give for GUUGCGUUGGCGUCAUGGUAACGCGUCUCCCUCCUAAGGAGAAGACUCCGGGUUCGAGUCCCGUACGGUGCG [C4G A14C G48C A69U A70G] here?
Answer: The yeast fitness was at most 0.5.

Question: Which yeast fitness does the source give for GUUGCGUUGGCGUAGUGGUGACACGUCUCCCUCGUAAGGAGAAGACUGCGGGUUCGAGUCCCGUACAGAACG [C4G A15G A20G G23A C34G G67A] here?
Answer: Its yeast fitness is at most 0.5.

Question: Which yeast fitness does the source give for GUUACGUUGGCGUAAUGGUAACGCGUCUCCCUCCCAAGGAGAACACUGCGGGUUCGAGUCCCGUACGGAACG [C4A U35C G44C] here?
Answer: Its yeast fitness is at most 0.5.

Question: With GUUACGUUGGCGUAAUGGGAACGCGUCUCCCUCCUCAGGAGAAGACUGCGGGUUCGAGUCCCGUACGGAACG [C4A U19G A36C] as the variant, how does the yeast fitness read?
Answer: The yeast fitness was 0.506.

Question: For GUUACGUUGGCGUAAUGGAAACGCGUUUCCCUCCUAAGGAGAAGACUGCGGGUUCGAGUCCCGUACAGAACG [C4A U19A C27U G67A], which yeast fitness is on record?
Answer: The yeast fitness was 0.573.

Question: With GUUACGUUGGCGUAAUGGUAACGCGUCUCCCUCCCAAGGAGAAGACUCCGGGUUUAAGUCCCGUACGGAACG [C4A U35C G48C C55U G56A] as the variant, how does the yeast fitness read?
Answer: Its yeast fitness is 0.51.

Question: Which yeast fitness does the source give for GUUGCGUUGGCGUAAUGGUAACGCGUCUCCCUCCUAAGGAGAAGACUGCGGGUUCGAGUCCCGUACGGAACG [C4G] here?
Answer: The yeast fitness was 1.01.

Question: Which yeast fitness does the source give for GUUACGUUGGCGUAAAGGUAACGCGUCUCCCUCCUAAGGAGACGAUUGCGGGUUCGAGUCCCGUACGGAACG [C4A U16A A43C C46U] here?
Answer: Its yeast fitness is at most 0.5.

Question: For GUUACGUUGGCGUAAUGGUAACGCGUCUCCCCCCUAAGGAGAAGAAUGCGGGUUCGAGUCCCGUACGGAACG [C4A U32C C46A], which yeast fitness is on record?
Answer: The yeast fitness was 0.697.

Question: For GUUACGUCGGCGUAAUGCUAACGCGUCUCCCUUCUAAGGAGAAGACUGCGGGUUCGAGUCCCGUACGGAACG [C4A U8C G18C C33U], which yeast fitness is on record?
Answer: Its yeast fitness is at most 0.5.

Question: For GUUGCGUUGGCGUACUGGUAACGCGUCUCACUCCUAAGGAGCAGACUGCGGGUUCAUGUCCCGUACGGAACG [C4G A15C C30A A42C G56A A57U], which yeast fitness is on record?
Answer: Its yeast fitness is at most 0.5.

Question: With GUUGCGUUGGCGUCAUGGUAACGCGUCUCCCUCCUAAGGAGAAGACUGCCGGUUCCAGUCCCGUACGGAACG [C4G A14C G50C G56C] as the variant, how does the yeast fitness read?
Answer: The yeast fitness was at most 0.5.

Question: Which yeast fitness does the source give for GUUACGUUGGCGUAAUGGUAACGCGCGUCCCUGCUAUGGAAAAGACUGCGGGUUCGGGUCCGGUACGGAACG [C4A U26C C27G C33G A37U G41A A57G C62G] here?
Answer: Its yeast fitness is at most 0.5.

Question: Which yeast fitness does the source give for GUUGCGUUGGCGUGAUGGUAACGCGUCUCGCUCCUAAGGAGAAGACUGCGGGUUCGAGUCCCCUACGGAACG [C4G A14G C30G G63C] here?
Answer: Its yeast fitness is at most 0.5.

Question: For GUUGCGUUGGCGUAGUAGUAACGCGUCUCCCUCAUAAGGAGAAGACUGCGGGUUCGAGUCCCGUACGGAACG [C4G A15G G17A C34A], which yeast fitness is on record?
Answer: Its yeast fitness is at most 0.5.

Question: For GUUGCGUUGGCGUGAUGGUAACGCGUCUCCAUCCUAAGGAGAAGACUGCGGGUUCGAGUCCCGUACGGAACG [C4G A14G C31A], which yeast fitness is on record?
Answer: Its yeast fitness is 0.528.

Question: With GUUACGUUGGCGUAAUGGUAACGCGUCUCCCUCCUAAGGAGAAGACUGCGGGUUCGAGUCCCGUACUGAACG [C4A G67U] as the variant, how does the yeast fitness read?
Answer: Its yeast fitness is 0.843.

Question: For GUUACGUUGGCGUAAUGGUAACGCGGCUGCCUCCUAAGGAGAAGACGGCGGGUUCGAGGCCCGUACGGAACG [C4A U26G C29G U47G U59G], which yeast fitness is on record?
Answer: Its yeast fitness is at most 0.5.

Question: For GUUACGUCGGCGUAAUGGUAACGCGUCUCCCUCCUAAGGAGAAGACUGCGCGUUCGAGUCCCGUACGGAACG [C4A U8C G51C], which yeast fitness is on record?
Answer: The yeast fitness was at most 0.5.

Question: With GUUACGUUGGCGUAACGGUAACGCGUCUCCCUCUUAAGGAGAAGACUGCGGGUUCGAGUCACGUACGGAACG [C4A U16C C34U C61A] as the variant, how does the yeast fitness read?
Answer: Its yeast fitness is at most 0.5.

Question: For GUUACGUUGGCGUAAUGGUAACGCGUCUCCCUCCUAAGGAGAAGACUGCGGGUUCGAGUCCCCUACGGAACG [C4A G63C], which yeast fitness is on record?
Answer: The yeast fitness was 0.748.

Question: With GUUACGUUGGCGUAAUGGUAACGCGUCUCCCUCCUAAGGAGAAGACUGCGGGUUCGAGUCCCGUACGCAACG [C4A G68C] as the variant, how does the yeast fitness read?
Answer: Its yeast fitness is 0.808.

Question: With GUUACGUUGGCGUAAUGGUAACGCGUCACCGUCCAAAGGAGAAGACAGCGGGUACGAGUCCCGUACGGAACG [C4A U28A C31G U35A U47A U54A] as the variant, how does the yeast fitness read?
Answer: The yeast fitness was at most 0.5.

Question: For GUUACGUUGGCGUAAAGGUAACGCGUCUCCCUCCUAGGGAGAAGACUGCGGGUUCGAGUCCCGUACGGUACG [C4A U16A A37G A69U], which yeast fitness is on record?
Answer: The yeast fitness was at most 0.5.

Question: For GUUACGUUGGCGAAAUGGUAACGCGUCUCCCUCCUAAGGAGAAGACUGCGGGUUCGACUCCCGUACGGUACG [C4A U13A G58C A69U], which yeast fitness is on record?
Answer: Its yeast fitness is 0.655.

Question: Which yeast fitness does the source give for GUUACGUGGGCGUAAUGGUAACGCGUCUCCCUCCUAAGGAGAAGACUGCGGGUUCGAGUCCCGUACGGUACG [C4A U8G A69U] here?
Answer: Its yeast fitness is at most 0.5.

Question: With GUUACGUUGGCGUAAUGGUAACGCGUCUCCCUCCUAAGGAGAAGACUGCGCGUUCGAGUCCCGUAUGGAACG [C4A G51C C66U] as the variant, how does the yeast fitness read?
Answer: The yeast fitness was at most 0.5.

Source: the RNAGym collection of RNA variant scans (doi:10.1126/science.aae0568)
